# Source: PMC10243129 (Proceedings of the National Academy of Sciences of the …, 2023)
# Legend:
# human MCM•cob(II)alamin [1] = molecular target: T1, human MCM•cob(II)alamin (Homo sapiens, UniProt P22033); test: Metabolite binding to MCM•cob
# T1 sequence (P22033 33-750): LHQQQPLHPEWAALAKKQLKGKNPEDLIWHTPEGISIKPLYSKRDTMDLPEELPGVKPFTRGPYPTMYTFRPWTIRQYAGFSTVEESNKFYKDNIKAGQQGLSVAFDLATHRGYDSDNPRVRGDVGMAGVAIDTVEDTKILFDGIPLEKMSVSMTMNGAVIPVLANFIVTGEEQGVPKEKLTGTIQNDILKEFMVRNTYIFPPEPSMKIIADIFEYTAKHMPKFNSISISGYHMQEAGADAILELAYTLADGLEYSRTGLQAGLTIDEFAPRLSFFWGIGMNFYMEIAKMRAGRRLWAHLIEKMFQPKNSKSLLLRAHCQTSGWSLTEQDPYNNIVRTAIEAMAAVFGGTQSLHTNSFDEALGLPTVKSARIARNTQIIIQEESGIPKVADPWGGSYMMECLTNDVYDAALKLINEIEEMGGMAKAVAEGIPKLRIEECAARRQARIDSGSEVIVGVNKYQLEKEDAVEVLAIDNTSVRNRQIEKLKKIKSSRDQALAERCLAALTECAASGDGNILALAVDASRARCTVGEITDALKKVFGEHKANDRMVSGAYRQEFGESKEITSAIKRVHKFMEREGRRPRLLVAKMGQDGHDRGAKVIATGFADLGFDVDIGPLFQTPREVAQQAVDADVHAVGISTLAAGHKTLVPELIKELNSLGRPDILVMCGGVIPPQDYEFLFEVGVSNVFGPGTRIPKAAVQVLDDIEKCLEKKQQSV
# Summary of the method: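 Cob(II)alamin was made by photolysis of 1.2 mM AdoCbl (stock) in anaerobic water and quantified with ε474 9.2 cm⁻¹ mM⁻¹. Work was done in an anaerobic chamber (<0.2 ppm O₂) with 40 µM cob(II)alamin and 20 µM MCM dimer in Buffer A at 20 °C. For the screen, metabolites were added at 5 mM and spectra recorded after 15 min. For Kd, metabolite was titrated, A460 read after 10 min, and data fitted to a quadratic binding equation.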
# human MCM•cob(II)alamin [2] = molecular target: T1, human MCM•cob(II)alamin; test: Stopped-flow spectroscopy of ADP/ATP binding to MCM•cob
# Summary of the method: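 Anaerobic stopped-flow with diode-array detection was run at 25 °C. MCM•cob(II)alamin was preformed from 80 µM cob(II)alamin and 40 µM MCM dimer (stock) in Buffer A for 10 min, then rapidly mixed with 0.25–2.5 mM ADP or ATP. A460 traces were fitted to a single exponential for kobs. kon came from linear regression of kobs on metabolite concentration, and koff from titration Kd and kon.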
# [3] = molecular target: T2, Mycobacterium tuberculosis MCM (Mycobacterium tuberculosis, UniProt P9WJK5); test: Kinetics of M. tuberculosis MCM•cob; format: biochemical; conditions: in air
# T2 sequence (P9WJK5 1-750): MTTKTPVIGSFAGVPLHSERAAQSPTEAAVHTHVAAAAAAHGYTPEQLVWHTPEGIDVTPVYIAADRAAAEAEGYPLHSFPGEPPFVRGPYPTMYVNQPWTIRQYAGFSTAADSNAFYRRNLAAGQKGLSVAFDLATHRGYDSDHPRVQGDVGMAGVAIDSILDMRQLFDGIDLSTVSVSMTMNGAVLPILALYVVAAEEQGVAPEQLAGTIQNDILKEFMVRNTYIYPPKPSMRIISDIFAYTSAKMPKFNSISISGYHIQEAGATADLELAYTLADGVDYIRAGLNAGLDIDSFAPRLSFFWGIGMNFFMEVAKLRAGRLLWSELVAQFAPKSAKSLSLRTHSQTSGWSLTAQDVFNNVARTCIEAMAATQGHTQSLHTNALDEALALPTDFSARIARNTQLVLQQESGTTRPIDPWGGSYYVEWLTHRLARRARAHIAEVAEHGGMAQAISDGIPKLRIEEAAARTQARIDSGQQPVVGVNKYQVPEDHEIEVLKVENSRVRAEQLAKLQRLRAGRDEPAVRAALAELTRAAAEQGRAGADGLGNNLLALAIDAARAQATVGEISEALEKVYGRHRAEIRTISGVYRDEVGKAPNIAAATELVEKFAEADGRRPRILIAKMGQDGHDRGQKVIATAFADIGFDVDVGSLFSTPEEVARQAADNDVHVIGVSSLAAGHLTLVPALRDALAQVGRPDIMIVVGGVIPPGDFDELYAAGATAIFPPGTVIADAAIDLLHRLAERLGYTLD
# T2 sequence (P9WJK7 1-615 partner): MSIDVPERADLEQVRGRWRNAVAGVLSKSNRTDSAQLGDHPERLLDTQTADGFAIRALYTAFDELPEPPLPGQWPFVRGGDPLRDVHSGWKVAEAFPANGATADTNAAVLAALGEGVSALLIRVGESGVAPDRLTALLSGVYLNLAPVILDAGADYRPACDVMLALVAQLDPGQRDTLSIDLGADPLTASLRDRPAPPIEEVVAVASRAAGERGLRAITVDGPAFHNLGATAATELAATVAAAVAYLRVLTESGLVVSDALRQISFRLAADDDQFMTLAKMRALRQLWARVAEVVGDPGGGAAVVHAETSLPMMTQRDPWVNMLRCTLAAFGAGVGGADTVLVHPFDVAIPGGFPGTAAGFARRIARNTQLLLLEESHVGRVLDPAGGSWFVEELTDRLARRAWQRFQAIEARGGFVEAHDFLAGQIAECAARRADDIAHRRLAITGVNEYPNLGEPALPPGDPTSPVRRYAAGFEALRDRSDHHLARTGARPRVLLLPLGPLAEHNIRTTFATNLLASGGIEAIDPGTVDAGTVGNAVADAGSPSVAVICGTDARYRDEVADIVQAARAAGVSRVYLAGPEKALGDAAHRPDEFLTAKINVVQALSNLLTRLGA
# human MCM, CblA and ATR = molecular target: T3, human MCM, CblA and ATR (Homo sapiens, UniProt P22033); test: CblA-dependent cob; format: biochemical; conditions: cob(II)alamin transfer MCM to ATR, anaerobic, 25 °C, 5 mM ADP or 0.5 mM M-CoA
# T3 sequence (P22033 33-750): T1 sequence (P22033 33-750)
# Summary of the method: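 Recombinant human MCM, CblA and ATR expressed in E. coli. Metabolite (ADP or M-CoA) was added to the MCM solution. A464 was followed for 20 min; transfer extent came from Δε464 5.6 cm⁻¹ mM⁻¹, and kobs from a single-exponential fit.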
# ATR = conditions: PPPi on ATR ternary product complex; ref [14]; cited from earlier work
# human ATR = molecular target: T4, human ATR (Homo sapiens, UniProt Q96EY8); test: ATP-triggered release of AdoCbl from ATR into solution; format: biochemical; conditions: ATR•AdoCbl without PPPi, confirmed after separation with a 10 kDa cutoff filter
# T4 sequence (Q96EY8 33-250): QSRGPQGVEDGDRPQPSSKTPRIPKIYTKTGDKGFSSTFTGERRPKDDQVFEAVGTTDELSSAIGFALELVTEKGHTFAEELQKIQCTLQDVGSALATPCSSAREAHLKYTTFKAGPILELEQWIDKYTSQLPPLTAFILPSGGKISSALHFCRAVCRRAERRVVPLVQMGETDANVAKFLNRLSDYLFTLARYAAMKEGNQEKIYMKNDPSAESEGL
# human MCM = molecular target: T5, human MCM (Homo sapiens, UniProt P22033); test: Kinetics of human MCM•cob; format: biochemical; conditions: absence of ligands, in air, 25 °C
# T5 sequence (P22033 33-750): T1 sequence (P22033 33-750)
# Summary of the method: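 The MCM•cob(II)alamin sample (40 µM cob(II)alamin, 20 µM MCM dimer) was prepared in anaerobic Buffer A at pH 7.5. Oxidation was started by twofold dilution with aerobic buffer. H₂OCbl formation was followed as the rise in absorbance at 350 nm versus time, giving kobs.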
Compound,Kd (human MCM•cob(II)alamin [1]),"Rate of transfer (kobs) (human MCM, CblA and ATR)",further results
"Nc1ncnc2c1ncn2[C@@H]1O[C@H](COP(=O)(O)OP(=O)(O)O)[C@@H](O)[C@H]1O [ADP, adenosine diphosphate]",44 ± 4.2 µM,0.24 ± 0.01 min⁻¹,fold higher kon of ADP versus ATP (human MCM•cob(II)alamin [2]; ADP vs ATP): ~ 100 fold; rate of ADP binding relative to oxidation of cob(II)alamin on MCM (human MCM•cob(II)alamin [2]; assuming a cellular ADP concentration of 6 mM): ~ 600 fold; Effect on oxidation of cob(II)alamin bound to M. tuberculosis MCM [3]: prevented
"O=P(O)(O)OP(=O)(O)OP(=O)(O)O [PPPi, sodium triphosphate pentabasic]",,,Kd (ATR): < 0.4 µM
"CC(C)(COP(=O)(O)OP(=O)(O)OC[C@H]1O[C@@H](n2cnc3c(N)ncnc32)[C@H](O)[C@@H]1OP(=O)(O)O)[C@@H](O)C(=O)NCCC(=O)NCCS [CoA, Coenzyme A]",118 ± 13 µM,0.92 ± 0.06 min⁻¹,
"Nc1ncnc2c1ncn2[C@@H]1O[C@H](COP(=O)(O)OP(=O)(O)OP(=O)(O)O)[C@@H](O)[C@H]1O [ATP, adenosine triphosphate]",30 ± 5 µM,,AdoCbl released from ATR into solution (human ATR): 40%
C/C1=C2/[N-][C@H]([C@H](CC(N)=O)[C@@]2(C)CCC(=O)NC[C@@H](C)OP(=O)([O-])O[C@H]2[C@@H](O)[C@@H](n3cnc4cc(C)c(C)cc43)O[C@@H]2CO)[C@]2(C)N=C(/C(C)=C3N=C(/C=C4N=C1[C@@H](CCC(N)=O)C\4(C)C)[C@@H](CCC(N)=O)[C@]\3(C)CC(N)=O)[C@@H](CCC(N)=O)[C@]2(C)CC(N)=O.[Co+2] [cob(II)alamin],,,kobs of oxidation of MCM-bound cob(II)alamin to H2OCbl (human MCM): 0.08 min⁻¹
"C[C@H]1O[C@@H](n2cnc3c(N)ncnc32)[C@H](O)[C@@H]1O [5′-dAdo, 5′-deoxyadenosine]",4.2 ± 2.1 µM,,
